Test results taken from ChEMBL document CHEMBL4138239, “Anti-inflammatory Dimeric 2-(2-Phenylethyl)chromones from the Resinous Wood of Aquilaria sinensis” (J Nat Prod, 2018).

Legend:
RAW264.7 [1] = assay: Cytotoxicity against mouse RAW264.7 cells assessed as effect on cell viability up to 80 uM after 24 hrs by MTT assay; assay type: cell-based; conditions: raw264.7, 24 h
In short: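 Viability or proliferation of RAW264.7 cells was measured by MTT. Compounds were tested at up to 80 μM alongside LPS treatment for 24 h. They were made as DMSO stocks, with final DMSO below 0.2%. The assay was run to test whether lower NO reflected loss of cells.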

RAW264.7 [2] = assay: Antiinflammatory activity in mouse RAW264.7 cells assessed as inhibition of LPS-induced nitric oxide production after 24 hrs by Griess assay; assay type: functional, cell-based; conditions: RAW264.7, 24 h
In short: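 RAW264.7 cells were obtained from the Peking Union Medical College Cell Bank and stimulated with LPS. Nitric oxide production was measured in the presence of test compounds. Compounds were made as DMSO stocks, with final DMSO below 0.2%. IC50 values are given as mean ± SD of three independent experiments. A positive control was included.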

| SMILES | Activity (RAW264.7 [1]) | IC50 (RAW264.7 [2]) [µM] |
| --- | --- | --- |
| O=c1cc(CCc2ccccc2)oc2c1[C@@H]1c3ccc4c(=O)cc(CCc5ccccc5)oc4c3O[C@@H]([C@@H]1O)[C@H]2O | Non-Toxic | 8.6 |
| COc1ccc(CCc2cc(=O)c3c(o2)[C@@H](O)[C@@H]2Oc4c(c(O)cc5c(=O)cc(CCc6ccc(OC)cc6)oc45)[C@H]3[C@@H]2O)cc1 | Non-Toxic | 10.5 |
| COc1ccc2oc(CCc3ccc4c(c3)O[C@H]3[C@H](O)[C@@H]4c4c(oc(CCc5ccccc5)cc4=O)[C@@H]3O)cc(=O)c2c1 | Non-Toxic | 12 |
| COc1ccc2oc(CCc3ccc(OC)c4c3[C@@H]3c5c(oc(CCc6ccccc6)cc5=O)[C@@H](O)[C@H](O4)[C@H]3O)cc(=O)c2c1 | Non-Toxic | 8.5 |
| O=c1cc(CCc2ccccc2)oc2c1[C@@H]1c3c(ccc4oc(CCc5ccccc5)cc(=O)c34)O[C@@H]([C@@H]1O)[C@H]2O | Non-Toxic | 11.5 |
| O=c1cc(CCc2ccccc2)oc2c1[C@H]1c3c(ccc4oc(CCc5ccccc5)cc(=O)c34)O[C@H]([C@H]1O)[C@@H]2O | Non-Toxic | 7.6 |
| COc1ccc(CCc2cc(=O)c3c(O)c(O)c(O)c(Cl)c3o2)cc1 | – | 4.4 |
| COc1ccc2oc(CCc3ccc(OC)c4c3[C@H]3c5c(oc(CCc6ccccc6)cc5=O)[C@H](O)[C@@H](O4)[C@@H]3O)cc(=O)c2c1 | Non-Toxic | 8.5 |
| O=c1cc(CCc2ccccc2)oc2c1[C@H]1c3ccc4c(=O)cc(CCc5ccccc5)oc4c3O[C@H]([C@H]1O)[C@@H]2O | Non-Toxic | 8.8 |
| COc1ccc(CCc2cc(=O)c3c(o2)[C@H](O)[C@H]2Oc4c(OC)ccc(CCc5cc(=O)c6cc(OC)ccc6o5)c4[C@@H]3[C@H]2O)cc1 | Non-Toxic | 7 |
| COc1ccc(CCc2cc(=O)c3c(o2)[C@@H](O)[C@@H]2Oc4ccc5oc(CCc6ccccc6)cc(=O)c5c4[C@H]3[C@@H]2O)cc1 | Non-Toxic | 9.3 |
